# Activity calls are given as the source filed them. The rule behind the calls is not given here.
# Assays:
# [1] = target: Calcium/calmodulin-dependent protein kinase type II subunit delta (Homo sapiens) (UniProt Q13557); assay: Inhibition of CAMK2D (unknown origin) assessed as remaining activity at 1 uM by Kinome scan method relative to control
# Summary of the method: (§1)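 Active-site-dependent competition-binding profiling (KINOMEscan) at 1 μM against a 468-kinase panel; compound supplied from a 10 mM DMSO stock. Read-out is ctrl% = (test signal − positive control signal)/(negative control signal − positive control signal) × 100. DMSO is the negative control (100%) and a control compound the positive control (0%). Lower ctrl% means tighter binding.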
# [2] = target: T1, Serine/threonine-protein kinase 4 (Homo sapiens, UniProt Q13043); assay: Inhibition of recombinant His-tagged full-length MST1 (unknown origin) expressing in Escherichia coli assessed as MOB1a phosphorylation level incubated for 30 min in the presence of 100 uM ATP by immunoblot analysis
# T1 sequence (Q13043 whole entry): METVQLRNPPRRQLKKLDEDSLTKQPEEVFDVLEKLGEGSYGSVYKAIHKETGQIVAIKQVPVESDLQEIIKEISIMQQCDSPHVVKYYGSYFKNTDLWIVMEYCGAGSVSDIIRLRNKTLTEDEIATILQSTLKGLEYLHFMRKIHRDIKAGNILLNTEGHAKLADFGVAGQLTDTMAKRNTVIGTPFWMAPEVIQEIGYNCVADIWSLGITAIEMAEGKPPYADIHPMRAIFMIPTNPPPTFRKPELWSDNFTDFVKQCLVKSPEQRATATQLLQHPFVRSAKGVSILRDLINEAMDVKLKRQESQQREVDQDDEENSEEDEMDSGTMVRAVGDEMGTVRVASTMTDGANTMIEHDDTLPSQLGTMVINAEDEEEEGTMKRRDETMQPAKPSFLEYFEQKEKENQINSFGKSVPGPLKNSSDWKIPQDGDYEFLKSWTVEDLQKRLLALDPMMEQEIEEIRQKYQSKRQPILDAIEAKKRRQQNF
# [3] = system: Tyrosine-protein kinase ABL1 (Homo sapiens), P00519 [Q252H]; assay: Inhibition of phosphorylated ABL1 Q252H mutant (unknown origin) assessed as remaining activity at 1 uM by Kinome scan method relative to control
# [4] = system: Mus musculus; assay: In vivo inhibition of MST1/2 in wild-type Mst1fl/fl Mst2fl/fl mouse assessed as decrease in MOB1 phosphorylation level at 1 mg/kg, ip administrated daily for 7 days by immunoblot analysis; type: functional, organism-based; settings: Liver, time 7.0 day
# [5] = target: Calcium/calmodulin-dependent protein kinase type 1G (Homo sapiens) (UniProt Q96NX5); assay: Inhibition of CAMK1G (unknown origin) assessed as remaining activity at 1 uM by Kinome scan method relative to control; summary of the method: as §1
# Sequence of Calcium/calmodulin-dependent protein kinase type 1G (Homo sapiens) (Q96NX5 whole entry): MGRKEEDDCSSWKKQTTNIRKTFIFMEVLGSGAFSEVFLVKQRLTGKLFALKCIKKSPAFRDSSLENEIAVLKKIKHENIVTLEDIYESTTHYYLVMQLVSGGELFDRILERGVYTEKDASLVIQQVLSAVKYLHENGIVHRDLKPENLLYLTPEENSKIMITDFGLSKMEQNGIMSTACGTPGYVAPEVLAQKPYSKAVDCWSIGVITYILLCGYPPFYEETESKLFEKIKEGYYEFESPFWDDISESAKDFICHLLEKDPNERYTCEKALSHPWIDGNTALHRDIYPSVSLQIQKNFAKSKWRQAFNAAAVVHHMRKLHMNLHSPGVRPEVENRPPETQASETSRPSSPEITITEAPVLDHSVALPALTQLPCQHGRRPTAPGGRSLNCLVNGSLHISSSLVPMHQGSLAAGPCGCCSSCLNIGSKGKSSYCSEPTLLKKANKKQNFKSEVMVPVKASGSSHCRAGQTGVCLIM
# [6] = target: Cyclin-dependent kinase 4 (Homo sapiens) (UniProt P11802); assay: Inhibition of CDK4 (unknown origin) assessed as remaining activity at 1 uM by Kinome scan method relative to control; summary of the method: as §1
# [7] = target: Phosphatidylinositol 3-kinase C2 domain-containing subunit gamma (Homo sapiens) (UniProt O75747); assay: Inhibition of PIK3C2G (unknown origin) assessed as remaining activity at 1 uM by Kinome scan method relative to control
# [8] = target: T1, Serine/threonine-protein kinase 4; assay: Inhibition of recombinant His-tagged full-length MST1 (unknown origin) expressing in Escherichia coli assessed as MOB1a phosphorylation level incubated for 30 min in the presence of 10 uM ATP by immunoblot analysis
# [9] = target: RAC-gamma serine/threonine-protein kinase (Homo sapiens) (UniProt Q9Y243); assay: Inhibition of AKT3 (unknown origin) assessed as remaining activity at 1 uM by Kinome scan method relative to control
# Summary of the method: (§2)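 Active-site-dependent competition-binding (KINOMEscan) panel of 468 kinases, test compound at 1 μM (from a 10 mM DMSO stock). Read-out is ctrl% = (test signal − positive control signal)/(negative control signal − positive control signal) × 100. DMSO is the negative control (100%) and a control compound is the positive control (0%). Lower ctrl% means tighter binding.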
# [10] = target: Serine/threonine-protein kinase PAK 3 (Homo sapiens) (UniProt O75914); assay: Inhibition of PAK3 (unknown origin) assessed as remaining activity at 1 uM by Kinome scan method relative to control
# Sequence of Serine/threonine-protein kinase PAK 3 (Homo sapiens) (O75914 whole entry, looked up): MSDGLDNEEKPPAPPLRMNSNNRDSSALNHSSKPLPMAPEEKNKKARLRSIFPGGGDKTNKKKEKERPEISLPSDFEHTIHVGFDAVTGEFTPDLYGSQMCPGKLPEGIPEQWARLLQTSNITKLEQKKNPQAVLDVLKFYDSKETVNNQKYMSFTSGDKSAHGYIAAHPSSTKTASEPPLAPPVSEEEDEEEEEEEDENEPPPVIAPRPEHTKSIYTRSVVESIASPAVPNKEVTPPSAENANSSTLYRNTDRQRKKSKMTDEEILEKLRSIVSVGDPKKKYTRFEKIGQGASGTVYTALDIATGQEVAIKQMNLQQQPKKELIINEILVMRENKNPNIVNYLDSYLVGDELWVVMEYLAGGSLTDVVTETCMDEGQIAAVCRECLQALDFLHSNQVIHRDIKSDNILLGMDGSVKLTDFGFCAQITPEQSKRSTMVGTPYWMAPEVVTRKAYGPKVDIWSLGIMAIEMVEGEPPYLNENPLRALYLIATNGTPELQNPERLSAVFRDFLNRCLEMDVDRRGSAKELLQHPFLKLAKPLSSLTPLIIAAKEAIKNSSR
# [11] = target: Ephrin type-A receptor 1 (Homo sapiens) (UniProt P21709); assay: Inhibition of EPHA1 (unknown origin) assessed as remaining activity at 1 uM by Kinome scan method relative to control
# [12] = target: T1, Serine/threonine-protein kinase 4; assay: Inhibition of MST1 (unknown origin) in presence of ATP by enzymatic assay
# [13] = target: Serine/threonine-protein kinase N2 (Homo sapiens) (UniProt Q16513); assay: Inhibition of PKN2 (unknown origin) assessed as remaining activity at 1 uM by Kinome scan method relative to control
# [14] = target: Vascular endothelial growth factor receptor 1 (Homo sapiens) (UniProt P17948); assay: Inhibition of FLT1 (unknown origin) assessed as remaining activity at 1 uM by Kinome scan method relative to control
# [15] = target: Serine/threonine-protein kinase B-raf (Homo sapiens) (UniProt P15056); assay: Inhibition of BRAF (unknown origin) assessed as remaining activity at 1 uM by Kinome scan method relative to control; summary of the method: as §2
# Sequence of Serine/threonine-protein kinase B-raf (Homo sapiens) (P15056 whole entry): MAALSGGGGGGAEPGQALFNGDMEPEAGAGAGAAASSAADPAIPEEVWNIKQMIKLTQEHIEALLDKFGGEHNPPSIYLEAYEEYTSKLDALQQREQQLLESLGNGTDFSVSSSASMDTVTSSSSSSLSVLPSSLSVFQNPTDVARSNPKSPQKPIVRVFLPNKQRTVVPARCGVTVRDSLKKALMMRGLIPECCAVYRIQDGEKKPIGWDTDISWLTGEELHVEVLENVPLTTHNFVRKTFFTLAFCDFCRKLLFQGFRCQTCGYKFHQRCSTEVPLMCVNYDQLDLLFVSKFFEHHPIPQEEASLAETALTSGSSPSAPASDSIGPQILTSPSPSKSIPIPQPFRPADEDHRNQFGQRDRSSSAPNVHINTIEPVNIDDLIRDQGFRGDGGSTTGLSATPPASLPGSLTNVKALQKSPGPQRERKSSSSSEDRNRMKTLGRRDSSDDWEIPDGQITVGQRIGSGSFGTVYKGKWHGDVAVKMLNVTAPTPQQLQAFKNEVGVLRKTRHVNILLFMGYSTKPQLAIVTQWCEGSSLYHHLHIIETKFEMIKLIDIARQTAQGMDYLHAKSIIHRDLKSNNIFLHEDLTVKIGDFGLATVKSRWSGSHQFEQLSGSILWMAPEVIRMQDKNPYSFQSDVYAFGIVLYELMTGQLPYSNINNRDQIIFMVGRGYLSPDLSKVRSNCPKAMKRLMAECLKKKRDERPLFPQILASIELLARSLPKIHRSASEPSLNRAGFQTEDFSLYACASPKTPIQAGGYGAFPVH
# [16] = system: Tyrosine-protein kinase ABL1 (Homo sapiens), P00519 [Q252H]; assay: Inhibition of ABL1 Q252H mutant (unknown origin) assessed as remaining activity at 1 uM by Kinome scan method relative to control; summary of the method: as §2
# [17] = target: Serine/threonine-protein kinase RIO3 (Homo sapiens) (UniProt O14730); assay: Inhibition of RIOK3 (unknown origin) assessed as remaining activity at 1 uM by Kinome scan method relative to control
# [18] = target: Serine/threonine-protein kinase SIK3 (Homo sapiens) (UniProt Q9Y2K2); assay: Inhibition of QSK (unknown origin) assessed as remaining activity at 1 uM by Kinome scan method relative to control
# Sequence of Serine/threonine-protein kinase SIK3 (Homo sapiens) (Q9Y2K2 whole entry, looked up): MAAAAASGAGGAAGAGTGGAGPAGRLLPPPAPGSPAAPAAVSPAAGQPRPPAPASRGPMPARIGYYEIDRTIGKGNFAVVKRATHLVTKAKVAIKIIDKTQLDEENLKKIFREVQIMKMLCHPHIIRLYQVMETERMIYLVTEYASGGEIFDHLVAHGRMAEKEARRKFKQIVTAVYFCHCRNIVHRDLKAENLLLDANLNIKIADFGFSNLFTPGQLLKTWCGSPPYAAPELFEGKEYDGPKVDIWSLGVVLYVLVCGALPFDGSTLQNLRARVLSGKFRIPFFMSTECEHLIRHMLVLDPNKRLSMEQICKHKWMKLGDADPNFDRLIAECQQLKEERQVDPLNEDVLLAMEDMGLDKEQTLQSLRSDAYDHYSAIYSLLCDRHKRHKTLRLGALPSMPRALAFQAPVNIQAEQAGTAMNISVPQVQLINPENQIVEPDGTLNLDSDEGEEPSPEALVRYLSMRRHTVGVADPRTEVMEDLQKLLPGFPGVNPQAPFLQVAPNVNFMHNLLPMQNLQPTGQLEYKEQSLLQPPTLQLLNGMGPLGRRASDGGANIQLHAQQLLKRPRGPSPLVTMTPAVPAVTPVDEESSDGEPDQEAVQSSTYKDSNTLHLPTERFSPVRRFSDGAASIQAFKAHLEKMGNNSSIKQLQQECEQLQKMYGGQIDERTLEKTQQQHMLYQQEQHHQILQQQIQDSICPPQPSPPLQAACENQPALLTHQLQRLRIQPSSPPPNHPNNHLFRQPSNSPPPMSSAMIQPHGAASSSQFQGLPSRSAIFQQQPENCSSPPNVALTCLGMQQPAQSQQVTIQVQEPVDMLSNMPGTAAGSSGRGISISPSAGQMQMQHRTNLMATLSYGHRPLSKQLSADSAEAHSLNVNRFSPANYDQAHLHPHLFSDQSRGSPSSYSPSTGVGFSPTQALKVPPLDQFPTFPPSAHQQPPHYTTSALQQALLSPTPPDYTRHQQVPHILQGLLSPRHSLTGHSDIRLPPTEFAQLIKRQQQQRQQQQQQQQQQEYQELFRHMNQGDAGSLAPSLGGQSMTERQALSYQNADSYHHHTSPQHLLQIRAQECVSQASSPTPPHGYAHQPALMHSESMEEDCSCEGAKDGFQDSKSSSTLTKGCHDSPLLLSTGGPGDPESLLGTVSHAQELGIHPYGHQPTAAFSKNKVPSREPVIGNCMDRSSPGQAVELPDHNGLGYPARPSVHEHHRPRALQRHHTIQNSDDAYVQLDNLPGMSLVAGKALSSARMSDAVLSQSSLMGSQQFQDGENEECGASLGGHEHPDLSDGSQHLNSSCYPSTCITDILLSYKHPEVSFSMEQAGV
# [19] = target: Activin receptor type-2B (Homo sapiens) (UniProt Q13705); assay: Inhibition of ACVR2B (unknown origin) assessed as remaining activity at 1 uM by Kinome scan method relative to control; summary of the method: as §2
# [20] = target: Phosphatidylinositol 4-kinase beta (Homo sapiens) (UniProt Q9UBF8); assay: Inhibition of PIK4CB (unknown origin) assessed as remaining activity at 1 uM by Kinome scan method relative to control
# Sequence of Phosphatidylinositol 4-kinase beta (Homo sapiens) (Q9UBF8 2-816 limits assumed): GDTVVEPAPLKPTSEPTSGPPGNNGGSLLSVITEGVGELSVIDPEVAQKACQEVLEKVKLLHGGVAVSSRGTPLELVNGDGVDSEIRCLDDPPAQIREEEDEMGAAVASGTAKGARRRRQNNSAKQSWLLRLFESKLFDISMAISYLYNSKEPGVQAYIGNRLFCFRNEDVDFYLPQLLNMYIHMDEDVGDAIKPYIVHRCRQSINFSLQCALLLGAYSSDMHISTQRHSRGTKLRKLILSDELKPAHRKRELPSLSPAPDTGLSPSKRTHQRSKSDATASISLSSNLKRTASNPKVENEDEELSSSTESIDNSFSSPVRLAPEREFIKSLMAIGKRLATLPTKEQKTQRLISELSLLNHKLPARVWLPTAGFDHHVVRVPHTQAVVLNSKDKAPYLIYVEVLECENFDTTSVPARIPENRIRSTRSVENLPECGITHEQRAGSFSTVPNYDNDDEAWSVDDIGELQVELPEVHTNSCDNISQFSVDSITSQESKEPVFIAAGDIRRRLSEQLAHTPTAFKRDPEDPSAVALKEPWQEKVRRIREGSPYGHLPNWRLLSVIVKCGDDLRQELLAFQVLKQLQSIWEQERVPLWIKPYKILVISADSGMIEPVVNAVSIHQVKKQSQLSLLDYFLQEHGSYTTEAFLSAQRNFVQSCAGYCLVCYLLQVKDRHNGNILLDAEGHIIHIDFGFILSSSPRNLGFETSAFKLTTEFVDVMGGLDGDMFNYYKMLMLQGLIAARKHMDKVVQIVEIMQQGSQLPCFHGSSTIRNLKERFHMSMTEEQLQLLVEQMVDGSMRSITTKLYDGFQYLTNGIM
# [21] = target: Tyrosine-protein kinase HCK (Homo sapiens) (UniProt P08631); assay: Inhibition of HCK (unknown origin) assessed as remaining activity at 1 uM by Kinome scan method relative to control
# [22] = target: Serine/threonine-protein kinase NLK (Homo sapiens) (UniProt Q9UBE8); assay: Inhibition of NLK (unknown origin) assessed as remaining activity at 1 uM by Kinome scan method relative to control
# [23] = target: Membrane-associated tyrosine- and threonine-specific cdc2-inhibitory kinase (Homo sapiens) (UniProt Q99640); assay: Inhibition of PKMYT1 (unknown origin) assessed as remaining activity at 1 uM by Kinome scan method relative to control
# [24] = system: HepG2; assay: Induction of apoptosis in human HepG2 cells assessed as necrosis cells at 3 uM by annexinV staining (Rvb =0.04 %); type: functional
# [25] = target: Platelet-derived growth factor receptor beta (Homo sapiens) (UniProt P09619); assay: Inhibition of PDGFRbeta (unknown origin) assessed as remaining activity at 1 uM by Kinome scan method relative to control
# Sequence of Platelet-derived growth factor receptor beta (Homo sapiens) (P09619 whole entry): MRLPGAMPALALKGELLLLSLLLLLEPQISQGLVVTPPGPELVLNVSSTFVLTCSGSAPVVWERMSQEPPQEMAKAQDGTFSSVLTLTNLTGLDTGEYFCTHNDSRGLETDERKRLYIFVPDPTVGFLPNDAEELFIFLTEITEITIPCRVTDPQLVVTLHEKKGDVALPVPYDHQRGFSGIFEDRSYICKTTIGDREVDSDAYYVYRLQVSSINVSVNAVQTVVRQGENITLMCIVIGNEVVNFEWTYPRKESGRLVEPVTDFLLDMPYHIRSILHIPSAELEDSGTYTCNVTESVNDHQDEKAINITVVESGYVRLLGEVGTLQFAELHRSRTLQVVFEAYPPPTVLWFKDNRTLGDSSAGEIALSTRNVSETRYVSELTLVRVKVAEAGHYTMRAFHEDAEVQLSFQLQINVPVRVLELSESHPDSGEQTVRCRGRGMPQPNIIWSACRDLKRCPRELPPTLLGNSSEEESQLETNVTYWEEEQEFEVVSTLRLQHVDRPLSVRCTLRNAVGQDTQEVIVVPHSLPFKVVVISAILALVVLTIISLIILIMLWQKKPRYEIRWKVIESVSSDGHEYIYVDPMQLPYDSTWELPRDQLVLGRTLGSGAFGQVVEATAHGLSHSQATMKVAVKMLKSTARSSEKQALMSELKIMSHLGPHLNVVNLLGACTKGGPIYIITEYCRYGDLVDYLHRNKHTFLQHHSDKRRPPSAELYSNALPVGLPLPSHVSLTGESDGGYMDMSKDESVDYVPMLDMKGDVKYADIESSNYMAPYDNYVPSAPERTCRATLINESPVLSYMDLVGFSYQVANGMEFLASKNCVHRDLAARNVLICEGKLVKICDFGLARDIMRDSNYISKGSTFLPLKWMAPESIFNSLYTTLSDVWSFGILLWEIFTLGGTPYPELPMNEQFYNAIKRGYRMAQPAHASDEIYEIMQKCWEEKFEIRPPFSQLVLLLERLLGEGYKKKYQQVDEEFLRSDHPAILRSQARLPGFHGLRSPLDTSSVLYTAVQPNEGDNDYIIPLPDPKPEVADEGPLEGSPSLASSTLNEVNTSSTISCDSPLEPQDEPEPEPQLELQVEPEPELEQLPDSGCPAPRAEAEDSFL
structure (smiles),measurement,setting,value
CN1C(=O)c2sccc2N(C)c2nc(Nc3ccc(S(N)(=O)=O)cc3)ncc21,Activity,[1],100%
same,IC50,[2],1230 nM
same,Activity,[3],6.8%
same,inhibition,[4],Active
same,Activity,[5],100%
same,Activity,[6],86%
same,Activity,[7],100%
same,IC50,[8],164 nM
same,Activity,[9],98%
same,Activity,[10],100%
same,Activity,[11],92%
same,IC50,[12],9.8 nM
same,Activity,[13],94%
same,Activity,[14],84%
same,Activity,[15],100%
same,Activity,[16],15%
same,Activity,[17],100%
same,Activity,[18],87%
same,Activity,[19],100%
same,Activity,[20],65%
same,Activity,[21],100%
same,Activity,[22],85%
same,Activity,[23],100%
same,Activity,[24],0.05%
same,Activity,[25],90%
